The source of these data is ChEMBL document CHEMBL1143308, “Spiro-piperidine azetidinones as potent TRPV1 antagonists” (Bioorg Med Chem Lett, 2009).

By bioavailability is commonly meant the share of a dose that reaches the circulation, judged against a reference dose that is usually intravenous. By AUC(0-t) is commonly meant the area under the concentration-time curve up to a stated or last time point. In general, IC50 refers to the concentration that inhibits the measured activity by half. Broadly, the half-life is the time in which the quantity being followed falls by half. The solubility is the concentration that dissolves in the medium under given conditions.

In brackets after ≈: the same amount, converted by molar mass. Activity calls are given as the source filed them. The calls are words filed in the database; no cut-off is given here.

Tested on in one series: not listed separately
Nature of the series: Stability in pH 7.4 buffer after 24 hrs. The note with it: pH 7.4, 24 h. The class given is physicochemical. The method, boiled down: (§1)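 Compound held in pH 7.4 buffer spiked with 0.1 M NaSMe and methylamine to mimic plasma nucleophiles. Followed by LC–MS for up to 24 h, tracking loss of parent and appearance of the ring-opened amino acid.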
Consider `CC(C)(C)OC(=O)N1CCC2(CC1)C(=O)N(c1ccccc1)C2c1ccccc1` (centres undefined), for which the Stability entry was “Stable”.

Tested on in a further series: not listed separately
Nature of the series: Oral bioavailability in rat at 10 mg/kg. It is filed as ADME, organism-based. The note with it: in vivo.
As for `O=C(Nc1ccc(C(F)(F)F)cc1)N1CCC2(CC1)C(=O)N(c1ccccn1)[C@H]2c1ccccc1`, the bioavailability was 45%.

For the next series, the target named is T1, Transient receptor potential cation channel subfamily V member 1 (Homo sapiens, UniProt Q8NER1). Nature of the series: Antagonist activity at TRPV1 expressed in HEK293 cells assessed as inhibition of capsaicin-induced activation at 10 uM by FLIPR assay. The class given is functional, cell-based. Set-up: scale not given: the % may be the effect or the level left.
T1 sequence (Q8NER1 whole entry): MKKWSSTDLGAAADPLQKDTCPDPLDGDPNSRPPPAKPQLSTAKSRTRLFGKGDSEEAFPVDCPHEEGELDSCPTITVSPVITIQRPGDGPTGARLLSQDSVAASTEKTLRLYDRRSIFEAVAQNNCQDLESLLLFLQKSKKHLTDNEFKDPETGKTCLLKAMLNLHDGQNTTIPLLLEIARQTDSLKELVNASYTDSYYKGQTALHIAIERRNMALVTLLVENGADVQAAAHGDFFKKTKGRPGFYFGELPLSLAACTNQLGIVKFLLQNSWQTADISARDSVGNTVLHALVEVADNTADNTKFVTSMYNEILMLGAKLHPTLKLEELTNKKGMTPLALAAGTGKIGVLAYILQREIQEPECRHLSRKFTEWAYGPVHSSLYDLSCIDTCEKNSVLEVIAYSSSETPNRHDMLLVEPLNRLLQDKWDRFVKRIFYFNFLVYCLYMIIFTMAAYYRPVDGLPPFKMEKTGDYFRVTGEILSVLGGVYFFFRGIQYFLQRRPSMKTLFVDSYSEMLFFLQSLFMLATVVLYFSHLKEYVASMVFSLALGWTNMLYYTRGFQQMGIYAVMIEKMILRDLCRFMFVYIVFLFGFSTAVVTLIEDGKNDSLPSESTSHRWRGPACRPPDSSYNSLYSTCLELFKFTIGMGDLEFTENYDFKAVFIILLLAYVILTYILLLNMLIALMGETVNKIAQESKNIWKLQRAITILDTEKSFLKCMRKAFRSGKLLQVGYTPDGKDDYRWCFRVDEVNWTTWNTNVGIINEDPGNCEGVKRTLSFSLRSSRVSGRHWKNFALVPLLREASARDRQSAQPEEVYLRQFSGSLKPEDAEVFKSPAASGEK
Conditions: not given
The essentials:
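TRPV1 FLIPR run at 37 °C in stably transfected HEK293 cells, capsaicin-activated. Percent inhibition measured with test compound at a single concentration of 10 µM, from DMSO solution, with a DMSO vehicle control.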
In the case of `O=C(Nc1ccc(C(F)(F)F)cc1)N1CCC2(CC1)C(=O)N(c1ccccn1)[C@@H]2c1ccccc1`, the Activity turned out to be 83%.
For the molecule `CC(C)c1ccc(NC(=O)N2CCC3(CC2)C(=O)N(c2ccccc2)[C@@H]3c2ccccc2)cc1`, the outcome was inactive.
`CC(C)(C)c1ccc(NC(=O)N2CCC3(CC2)CN(c2ccccc2-c2ccccc2)C3=O)cc1`: the Activity worked out at 73%.
Take `CC(C)(C)c1ccc(NC(=O)N2CCC3(CC2)C(=O)N(c2ccccc2)[C@@H]3c2ccccc2)cc1`: the Activity came out at 8.5%.

Tested on in the next series: not listed separately
Nature of the series: AUC (0 to 6 hrs) in rat at 10 mg/kg, po. It is filed as ADME, organism-based. Further details: time < 6 hr, dose 10 mg/kg, route oral. The note with it: plasma. The essentials:
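Rat pharmacokinetics: oral dosing at 10 mpk in 20% HPBCD vehicle; AUC taken over 0–6 h.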
Consider `O=C(Nc1ccc(C(F)(F)F)cc1)N1CCC2(CC1)C(=O)N(c1ccccn1)[C@H]2c1ccccc1`, for which the AUC(0-t) at 6 h came to 2.5 µg·h/mL.
As for `CC(C)c1ccc(NC(=O)N2CCC3(CC2)C(=O)N(c2ccccc2)C3c2ccccc2)cc1` (centres undefined), the AUC(0-t) at 6 h stood at 0.044 µg·h/mL.
As for `O=C(Nc1ccc(C(F)(F)F)cc1)N1CCC2(CC1)C(=O)N(c1ccccc1)C2c1ccccc1` (racemic), the AUC(0-t) at 6 h was 1.66 µg·h/mL.
The molecule `CC(C)c1ccc(NC(=O)N2CCC3(CC2)C(=O)N(c2ccccc2)[C@H]3c2ccccc2)cc1` registered an AUC(0-t) at 6 h of 0.019 µg·h/mL.
`CC(C)(C)c1ccc(NC(=O)N2CCC3(CC2)C(=O)N(c2ccccc2)[C@H]3c2ccccc2)cc1` displayed an AUC(0-t) at 6 h of 0.049 µg·h/mL.

Tested on in a further series: not listed separately
Kind of series: Stability in pH 7.4 buffer assessed as formation of 1-(tert-butoxycarbonyl)-3-(phenyl(phenylamino)methyl)azetidine-3-carboxylic acid after 2 hrs. It is filed as physicochemical. The note with it: pH 7.4, 2 h. The method, boiled down: as §1
As to `CC(C)(C)OC(=O)N1CC2(C1)C(=O)N(c1ccccc1)C2c1ccccc1` (centres undefined), the Stability result is listed as “Unstable”.

The target in the next series is T1, Transient receptor potential cation channel subfamily V member 1. Kind of series: Antagonist activity at TRPV1 expressed in HEK293 cells assessed as inhibition of PMA-induced activation by FLIPR assay. The class given is functional, cell-based.
Conditions: not given
The essentials:
(§2)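 FLIPR calcium-flux run at 37 °C in a HEK293 line stably transfected with TRPV1. Channel activated by capsaicin or by PMA, and the IC50 is taken against each agonist. Compounds dissolved in DMSO, with DMSO alone as the vehicle control.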
As for `CC(C)(C)[C@H]1CC[C@@H](NC(=O)N2CCC3(CC2)C(=O)N(c2ccccc2)[C@H]3c2ccccc2)CC1`, the IC50 was determined as 0.232 µM.
Consider `O=C(Nc1ccc(C(F)(F)F)cn1)N1CCC2(CC1)C(=O)N(c1ccccc1)C2c1ccccc1` (racemic), for which the IC50 amounted to 0.318 µM.
`CC(C)(C)c1ccc(NC(=O)N2CCC3(CC2)CN(c2ccccc2)C3=O)cc1`: the concentration for half-maximal inhibition (IC50) was 0.059 µM.
Turning to `O=C(Nc1ccc(C(F)(F)F)cc1)N1CCC2(CC1)C(=O)N(c1ccccn1)[C@H]2c1ccccc1`, the IC50 was 0.0085 µM.
For the molecule `CC(C)c1ccc(NC(=O)N2CCC3(CC2)C(=O)N(c2ccccc2)C3c2ccccc2)cc1` (centres undefined), the IC50 is 0.113 µM.
For the molecule `O=C(Nc1ccc(C(F)(F)F)cc1)N1CCC2(CC1)C(=O)N(c1ccccc1)C2c1ccccc1` (racemic), the IC50 stood at 0.103 µM.
Consider `CC(C)c1ccc(NC(=O)N2CCC3(CC2)C(=O)N(c2ccccc2)[C@H]3c2ccccc2)cc1`, for which the IC50 was determined as 0.043 µM.
With `CC(C)(C)c1ccc(NC(=O)N2CCC3(CC2)C(=O)N(c2ccccc2)[C@H]3c2ccccc2)cc1`, the IC50 came to 0.012 µM.
On to `CC(C)(C)[C@H]1CC[C@H](NC(=O)N2CCC3(CC2)C(=O)N(c2ccccc2)[C@H]3c2ccccc2)CC1`, for which the IC50 was found to be 0.032 µM.

Tested on in another series: not listed separately
Nature of the series: Half life in iv dosed rat. The note with it: in vivo. It is filed as ADME, organism-based. The essentials: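 Rat dosed intravenously as an add-on to the oral PK study (10 mpk oral in 20% HPBCD); terminal half-life from the iv arm.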
Molecule `O=C(Nc1ccc(C(F)(F)F)cc1)N1CCC2(CC1)C(=O)N(c1ccccn1)[C@H]2c1ccccc1` gave a half-life of 2.5 h.

Tested on in a further series: not listed separately
Nature of the series: Aqueous solubility of the compound. The class given is physicochemical. The note with it: buffer.
Molecule `O=C(Nc1ccc(C(F)(F)F)cc1)N1CCC2(CC1)C(=O)N(c1ccccn1)[C@H]2c1ccccc1` returned a solubility of 0.3 µM (≈ 0.144 µg/mL).
Same read-out and setting: as for `CC(C)(C)c1ccc(NC(=O)N2CCC3(CC2)C(=O)N(c2ccccc2)[C@H]3c2ccccc2)cc1`, the figure is 0.094 µM (≈ 0.044 µg/mL).

Another series deals with T1, Transient receptor potential cation channel subfamily V member 1. Nature of the series: Antagonist activity at TRPV1 expressed in HEK293 cells assessed as inhibition of capsaicin-induced activation by FLIPR assay. It is filed as functional, cell-based.
Conditions: not given
The essentials:
as §2
For `CC(C)(C)[C@H]1CC[C@@H](NC(=O)N2CCC3(CC2)C(=O)N(c2ccccc2)[C@H]3c2ccccc2)CC1`, the IC50 came to 0.528 µM.
On to `O=C(Nc1ccc(C(F)(F)F)cn1)N1CCC2(CC1)C(=O)N(c1ccccc1)C2c1ccccc1` (racemic), for which the IC50 was 0.205 µM.
For the molecule `CC(C)(c1ccccc1)c1ccc(NC(=O)N2CCC3(CC2)C(=O)N(c2ccccc2)[C@H]3c2ccccc2)cc1`, the IC50 is 0.226 µM.
With `CC(C)(C)c1ccc(NC(=O)N2CCC3(CC2)CN(c2ccccc2)C3=O)cc1`, the IC50 was 0.08 µM.
In the case of `O=C(Nc1ccc(C(F)(F)F)cc1)N1CCC2(CC1)C(=O)N(c1ccccn1)[C@H]2c1ccccc1`, the concentration for half-maximal inhibition (IC50) came to 0.013 µM.
On to `CC(C)c1ccc(NC(=O)N2CCC3(CC2)C(=O)N(c2ccccc2)C3c2ccccc2)cc1` (centres undefined), for which the IC50 was 0.101 µM.
Regarding `O=C(Nc1ccc(C(F)(F)F)cc1)N1CCC2(CC1)C(=O)N(c1ccccc1)C2c1ccccc1` (racemic), the IC50 was found to be 0.085 µM.
As for `CC(C)c1ccc(NC(=O)N2CCC3(CC2)C(=O)N(c2ccccc2)[C@H]3c2ccccc2)cc1`, the IC50 was 0.081 µM.
As to `CC(C)(C)c1ccc(NC(=O)N2CCC3(CC2)C(=O)N(c2ccccc2)[C@H]3c2ccccc2)cc1`, the concentration for half-maximal inhibition (IC50) was 0.0094 µM.
Turning to `CC(C)(C)[C@H]1CC[C@H](NC(=O)N2CCC3(CC2)C(=O)N(c2ccccc2)[C@H]3c2ccccc2)CC1`, the IC50 amounted to 0.049 µM.
